Bioassay records (PubChem)
Hits are enriched below; roughly 2.3% of the tested compounds scored in any of these assays.
TRPC4 agonist: opens the mouse TRPC4 cation channel. HEK293 TRPC4beta/mu-opioid, Fluo4 calcium fluorescence; active compounds read high. hit rate 0.49% among 310,000. AID 2237. B-score at 10 µM. Q9QUQ5;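 active = B-score above 5 SD of library B-scores, and initial fluorescence ratio not above library mean plus 5 SD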;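 also: positive B-score marks a calcium rise read as TRPC4 activation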
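Assay system: HEK293 cells stably co-expressing mouse TRPC4beta and mu-opioid receptor / Timing: Fluo4 dye loading 45 min at room temperature, 110 s recording / Signal: Fluo4 calcium-sensitive dye fluorescence, kinetic, 1 Hz baseline / Read-out: integrated baseline-normalised fluorescence ratio, converted to per-well B score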
TRPC4 block: inhibitors of mouse TRPC4 channel | Q9QUQ5 | AID 2247 | HEK293 TRPC4beta/mu-opioid, DAMGO-evoked Fluo4 calcium flux; active compounds read low | B-score at 10 µM | hit rate 0.39% among 300,000;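 active = B-score over 3 SD under the library average, no early fluorescence shift, positive overall ratio signal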
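test system = HEK293 cells with stable TRPC4beta plus mu-opioid receptor expression | detection = Fluo4 Ca2+ flux fluorescence | read-out = integrated fluorescence ratio relative to baseline, converted to per-well B score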
TRPC6 activator: activates the mouse TRPC6 cation channel; hit rate 0.13% among 310,000; Q61143; B-score at 10 µM; HEK293-TRPC6 membrane potential dye fluorescence; active compounds read high;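 active = B-score of the integrated fluorescence ratio above library mean plus 3 SD, and starting fluorescence ratio within library mean plus 5 SD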;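 also: higher score means more depolarization so channel activation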
Target sequence (Q61143 whole entry, looked up): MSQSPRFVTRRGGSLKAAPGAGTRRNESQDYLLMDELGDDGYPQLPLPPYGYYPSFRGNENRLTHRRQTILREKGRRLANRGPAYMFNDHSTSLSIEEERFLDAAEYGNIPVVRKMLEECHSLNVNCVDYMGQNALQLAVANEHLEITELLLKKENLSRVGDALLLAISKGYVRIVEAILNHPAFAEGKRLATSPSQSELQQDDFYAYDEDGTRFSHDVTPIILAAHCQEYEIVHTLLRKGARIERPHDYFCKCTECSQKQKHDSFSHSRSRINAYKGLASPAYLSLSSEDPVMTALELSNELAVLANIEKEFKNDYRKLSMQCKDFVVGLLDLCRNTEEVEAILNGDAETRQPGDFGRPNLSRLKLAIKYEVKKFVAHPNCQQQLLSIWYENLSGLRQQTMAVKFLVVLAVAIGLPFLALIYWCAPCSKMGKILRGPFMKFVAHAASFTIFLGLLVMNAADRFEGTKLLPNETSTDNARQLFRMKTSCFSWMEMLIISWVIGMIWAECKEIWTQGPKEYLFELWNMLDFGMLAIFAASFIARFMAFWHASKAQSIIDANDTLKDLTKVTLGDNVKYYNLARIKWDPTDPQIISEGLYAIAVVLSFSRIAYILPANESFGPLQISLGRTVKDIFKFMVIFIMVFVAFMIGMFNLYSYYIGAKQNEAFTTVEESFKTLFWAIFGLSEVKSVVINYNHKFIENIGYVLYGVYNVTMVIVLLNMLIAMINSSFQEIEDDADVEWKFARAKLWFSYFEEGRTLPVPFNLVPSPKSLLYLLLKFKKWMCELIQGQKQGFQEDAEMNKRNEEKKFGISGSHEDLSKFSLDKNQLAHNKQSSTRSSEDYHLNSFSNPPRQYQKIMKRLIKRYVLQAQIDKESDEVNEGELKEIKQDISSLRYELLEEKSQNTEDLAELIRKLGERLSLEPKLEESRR
TRPC4 potent: allosteric potentiators of mouse TRPC4 channel | Q9QUQ5 | HEK293 TRPC4beta/mu-opioid, DAMGO EC20, Fluo-4 Ca2+ flux; active compounds read high | B-score at 10 µM | hit rate 0.42% among 310,000;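 active = B-score of calcium response area above 5 SD of library B-scores, with initial fluorescence ratio within 5 SD of library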
TRPC6 inh: inhibitors of mouse TRPC6 channel. Q61143. HEK293-TRPC6, membrane potential dye, ACh-evoked depolarization; active compounds read low. B-score at 10 µM. hit rate 1.1% among 310,000. AID 2553;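 active = B-score under library mean minus 3 SD, initial fluorescence not abnormally high, positive integrated signal ratio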;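 also: B-score derived from integrated fluorescence ratio over the kinetic read; more negative B-score means stronger inhibition of depolarization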
TRPC4 spec 2: second selectivity test of TRPC6 inhibitors: effect on mouse TRPC4 | shares compounds with TRPC6 inh | HEK293 TRPC4/MOR, membrane potential dye fluorescence; channel activated by saturating DAMGO dose | inhibition, % at 10 µM | hit rate 42% among 920 | AID 2776;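 active = compounds whose fluorescence signal differed from control wells by over 3 SD, either direction, in both duplicate plates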
TRPC4 spec: tests whether TRPC6 inhibitors also affect mouse TRPC4; shares compounds with TRPC6 inh; AID 2777; HEK293 TRPC4/mu-opioid, membrane potential fluorescence; hit rate 61% among 920; activity change, negative = inhibition, % at 10 µM;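 active = rise or fall in signal beyond 3 SD of buffer-only wells in both replicate plates, either sign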;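 also: integrated kinetic ratio of fluorescence range over baseline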
HEK293 MPD ctr 2-1: second check of TRPC6 inhibitor effects in parental HEK293 cells | AID 2779 | hit rate 31% among 920 | shares compounds with TRPC6 inh | signal change vs control, % at 10 µM | parental HEK293 membrane potential dye fluorescence; maximal acetylcholine challenge after compound addition;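 active = membrane potential signal moving either way by over 3 SD of the maximum-effect control, in both duplicate plates, meaning non-specific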
HEK293 MPD ctr-1: parental HEK293 nonspecific activity of TRPC6 inhibitors. shares compounds with TRPC6 inh. parental HEK293 membrane potential dye fluorescence. membrane potential signal change, % at 10 µM. hit rate 60% among 920. AID 2780;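 active = membrane potential signal shifting up or down by more than 3 SD of buffer-only wells, on both duplicate plates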
HEK293 MPD ctr-2: counter-screen for TRPC6 modulators: effect in parental HEK293 cells; shares compounds with TRPC6 inh; membrane potential dye fluorescence; membrane potential signal change, % at 10 µM; hit rate 51% among 2,400; AID 488924;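 active = membrane potential signal moves up or down beyond 5 SD from buffer-only wells, on both duplicate plates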
HEK293 MPD ctr 2-2: second counter-screen for TRPC6 modulators: effect in parental HEK293 cells. shares compounds with TRPC6 inh. membrane potential dye fluorescence; after compound, maximal acetylcholine stimulation. inhibition, % at 10 µM. hit rate 14% among 2,400. AID 488926;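 active = membrane potential signal drops by more than 5 SD from the mean control signal, in both duplicate plates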
TRPC4 ctr mod: selectivity of TRPC6 modulators against mouse TRPC4; shares compounds with TRPC6 inh; percent change from control (negative = decrease, positive = increase), % at 10 µM; AID 488927; hit rate 69% among 2,400; HEK293 TRPC4/mu-opioid, membrane potential fluorescence;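 active = membrane potential signal moved up or down beyond 5 SD of buffer control wells, in both duplicate plates, actives on both sides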
TRPC4 ctr inh 2: second check of whether TRPC6 modulators also affect mouse TRPC4; shares compounds with TRPC6 inh; HEK293 TRPC4/mu-opioid, membrane potential dye fluorescence; stimulated with maximal-effect DAMGO; inhibition, % at 10 µM; hit rate 55% among 2,400;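 active = drop in membrane potential signal beyond 5 SD of the control wells in both duplicate plates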;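 also: TRPC4 counter screen for TRPC6 hits run under conditions tuned for TRPC6 not TRPC4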
TRPC6 block conf: mouse TRPC6 inhibitor confirmation | shares compounds with TRPC6 inh | HEK293-TRPC6, membrane potential dye, ACh-evoked depolarization | inhibition, % at 10 µM | hit rate 43% among 3,300 | AID 488960;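 active = fluorescence ratio falls more than 5 SD below the full-stimulation control mean, in both duplicate runs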;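 also: integrated fluorescence ratio of peak minus minimum over baseline after agonist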
TRPC6 act conf: mouse TRPC6 activator confirmation; shares compounds with TRPC6 inh; HEK293-TRPC6 membrane potential dye fluorescence, FDSS; activation, % at 10 µM; hit rate 11% among 2,800; AID 488961;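 active = ratio signal rise beyond 5 SD above unstimulated control wells' mean, seen in both duplicate runs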
Each line names hits and unclear results; the compound was inactive in the other large screens (follow-up assays come after a bar, where shown).

COc1ccccc1N(CC(=O)NCCSc1ccc(Cl)cc1)S(C)(=O)=O	none
CCOC(=O)c1c(N)sc2c1CCCC2	none
Oc1ccc2ccccc2c1C=Nc1ccc(Cl)cn1	none
CN1C(=O)C(N=Nc2ccccc2C(=O)O)N(C)C1=S (stereo not given)	TRPC6 activator 20 | HEK293 MPD ctr-2 438% | HEK293 MPD ctr 2-2 inactive | TRPC4 ctr mod 80% | TRPC4 ctr inh 2 inactive | TRPC6 block conf inactive | TRPC6 act conf 198%
CCOc1ccc(NC(=S)N(CCOC)C2CCN(C(C)C)CC2)cc1	none
Cc1cccc(C)c1OCC(O)CN1CCC(CN2C(=O)c3cccc4cccc(c34)C2=O)CC1 (stereo not given)	TRPC6 inh -8.3 | TRPC4 spec 2 40% | TRPC4 spec -18% | HEK293 MPD ctr 2-1 inactive | HEK293 MPD ctr-1 -200% | TRPC6 block conf 64% | TRPC6 act conf inactive
CCOC(=O)N1CCN(S(=O)(=O)c2ccc(C)c(C)c2)CC1	none
CCOC(=O)c1cnc2ccc(OC)cc2c1NCc1ccccc1	none
Oc1ccccc1/C=N/Nc1cc(N2CCCC2)nc(N2CCCC2)n1	TRPC6 inh -5.2 | HEK293 MPD ctr-2 inactive | HEK293 MPD ctr 2-2 inactive | TRPC4 ctr mod 16.0% | TRPC4 ctr inh 2 inactive | TRPC6 block conf inactive
CN(C)S(=O)(=O)c1cc(NC(=O)CN2CCN(c3ccccc3O)CC2)ccc1Cl	none
CCCOc1ccc(/C=N/n2nnnc2N)cc1OC	none
COc1ccccc1CNC(=O)COC(=O)CCN=C1NS(=O)(=O)c2ccccc21	none
Cc1oc(-c2ccccc2F)nc1CN1CCC(C(=O)NC2CCCc3ccccc32)CC1 (stereo not given)	TRPC6 inh -8.8 | TRPC4 spec 2 34% | TRPC4 spec 29% | HEK293 MPD ctr 2-1 293% | HEK293 MPD ctr-1 9.1% | TRPC6 block conf inactive | TRPC6 act conf inactive
COc1cccc(NC(=O)c2ccc(-n3cnnn3)cc2)c1	none
CN(CC(=O)Nc1ccccc1C(F)(F)F)C(=O)CSCc1ccccc1	none
Cc1c(C(=O)OC(C)C(C)C[N+](C)(C)C)oc2ccccc12 (stereo not given)	TRPC6 inh -7.5 | HEK293 MPD ctr-2 inactive | HEK293 MPD ctr 2-2 64% | TRPC4 ctr mod inactive | TRPC4 ctr inh 2 inactive | TRPC6 block conf 72% | TRPC6 act conf inactive
Cc1ccc(-n2ncc(C(=O)Nc3cc(Cl)cc(Cl)c3)c2C2CCNCC2)cc1C	TRPC6 inh -6.9 | TRPC4 spec 2 64% | TRPC4 spec -12% | HEK293 MPD ctr 2-1 inactive | HEK293 MPD ctr-1 inactive | TRPC6 block conf inactive | TRPC6 act conf inactive
CCOc1ccc(S(=O)(=O)Nc2cc(Cl)ccc2O)cc1	TRPC6 inh -5.31 | HEK293 MPD ctr-2 inactive | HEK293 MPD ctr 2-2 inactive | TRPC4 ctr mod -15.5% | TRPC4 ctr inh 2 inactive | TRPC6 block conf inactive | TRPC6 act conf inactive
CN1CCN(C2=Nc3c(Cl)cc(Cl)c4cccc2c34)CC1	none
COc1cccc(C(=O)Nc2cc([N+](=O)[O-])ccc2N2CCN(C)CC2)c1	TRPC6 inh -10.8 | HEK293 MPD ctr-2 -372.0% | HEK293 MPD ctr 2-2 inactive | TRPC4 ctr mod -61.0% | TRPC4 ctr inh 2 56.5% | TRPC6 block conf 50.5% | TRPC6 act conf inactive
Cc1cccc(CN2C(=O)c3ccccc3S(=O)(=O)c3ccc(C(=O)NCCCN4CCCC4)cc32)c1	TRPC6 inh -5.14 | HEK293 MPD ctr-2 inactive | HEK293 MPD ctr 2-2 inactive | TRPC4 ctr mod inactive | TRPC4 ctr inh 2 57.0% | TRPC6 block conf 41.0% | TRPC6 act conf inactive
Cn1c(=S)[nH]c2sc3c(c2c1=O)CCC(C(C)(C)C)C3 (stereo not given)	none
COc1ccc(-n2c(C)cc(C(=O)Cn3nnc4ccccc4c3=O)c2C)cc1	none
CN1CCN(c2ccccc2NC(=O)c2ccc(N3CCCCC3)c([N+](=O)[O-])c2)CC1	TRPC6 inh -6.19 | HEK293 MPD ctr-2 -121.0% | HEK293 MPD ctr 2-2 inactive | TRPC4 ctr mod -31.0% | TRPC4 ctr inh 2 75.5% | TRPC6 block conf 44.0% | TRPC6 act conf inactive
CCOC(=O)c1sc(=S)n(-c2ccccc2)c1SC	none
CN(C)CCNC(=O)c1c(NC(=O)c2ccccc2)sc2c1CCCC2	TRPC4 agonist 97, TRPC6 inh -5.6 | HEK293 MPD ctr-2 -150% | HEK293 MPD ctr 2-2 inactive | TRPC4 ctr mod -24% | TRPC4 ctr inh 2 80% | TRPC6 block conf 53% | TRPC6 act conf inactive
Cc1c(C(=O)OCC(C)(C)CN(C)C)oc2ccccc12	none
CC(C)c1ccc(NC(=O)c2cc([N+](=O)[O-])ccc2N2CCOCC2)cc1	none
C#CCOCCOCCOCCNc1nc(N2CCN(C(=O)[C@H]([C@@H](C)CC)n3cc([C@@H](N)Cc4ccc(O)cc4)nn3)CC2)nc(N2CCN(C(=O)[C@H]([C@@H](C)CC)n3cc([C@@H](N)Cc4ccc(O)cc4)nn3)CC2)n1	TRPC6 inh -6 | HEK293 MPD ctr-2 -102% | HEK293 MPD ctr 2-2 inactive | TRPC4 ctr mod -28% | TRPC4 ctr inh 2 inactive | TRPC6 block conf inactive | TRPC6 act conf inactive
